The values below come from ChEMBL document CHEMBL5030505, “Assessment of NR4A Ligands That Directly Bind and Modulate the Orphan Nuclear Receptor Nurr1” (J Med Chem, 2020).

Holding throughout (format): cell-based
For one data set, the system named is SK-N-BE(2). Description: Cytotoxicity against human SKNBE(2) cells assessed as reduction in cell viability at 1.56 to 6.25 microM incubated for 18 hrs by Cell titer-glo assay. To be noted: dose 1.56-6.25 µM. Put shortly: (§1)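 Cells seeded 1.5 million per 10-cm dish; next day replated at 10,000 cells/well in 384-well format, 4 h, then ligand or vehicle (water, ethanol or DMSO by ligand) added in quadruplicate for 18 h; viability read by CellTiter-Glo luminescence. Mean ± s.e.m. (n=4), generally 2 independent experiments; one-way ANOVA versus vehicle.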
On the technique in general: In ATP-based viability assays light output follows the ATP content of the culture.

The test system of data set [1] is PC-12. Nature of the data set: Cytotoxicity against rat PC12 cells assessed as reduction in cell viability at 1.56 to 6.25 microM incubated for 18 hrs by Cell titer-glo assay. The following applies: pc-12, 18 h, dose 1.56-6.25 µM. Put shortly:
as §1

For another data set, the system named is HEK-293T. Nature of the data set: Cytotoxicity against human HEK293T cells assessed as reduction in cell viability at 1.56 to 6.25 microM incubated for 18 hrs by Cell titer-glo assay. The following applies: dose 1.56-6.25 µM. Put shortly:
as §1

Another data set concerns SKNBE2. Description: Modulation of Gal4-fused VP16 expressed in SKNBE(2) cells co-transfected with UAS repoter gene assessed as decrease in luciferase activity at 1.56 to 6.25 uM incubated for 18 hrs by luciferase reporter gene assay. The following applies: Human alphaherpesvirus 2, filed as modulator, dose 1.56-6.25 µM. Put shortly:
(§2)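 Constitutive control: cells transfected (Lipofectamine 2000) with Gal4-VP16 expression plasmid (2 μg) plus 5xUAS-luciferase reporter (2 μg), 18 h; replated 10,000 cells/well, 4 h; ligand or vehicle in quadruplicate for 18 h; luciferase read by Britelite Plus; signal as fold change over vehicle-treated cells. Mean ± s.e.m. (n=4); one-way ANOVA versus vehicle.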
Background: In a reporter assay the amount or activity of a reporter protein is the signal.

Data set [2] concerns HEK293T. Nature of the data set: Modulation of Gal4-fused VP16 expressed in HEK293T cells co-transfected with UAS repoter gene assessed as decrease in luciferase activity at 1.56 to 6.25 uM incubated for 18 hrs by luciferase reporter gene assay. To be noted: Human alphaherpesvirus 2, filed as modulator, dose 1.56-6.25 µM. Put shortly: as §2
For data set [3], the target named is Nuclear receptor subfamily 4 group A member 2 (Homo sapiens) (UniProt P43354). Description: Modulation of full length human Nurr1 expressed in SKNBE(2) cells co-transfected with RXRalpha and luciferase reporter plasmid harboring NBRE response element assessed as decrease in luciferase activity at 1.56 to 6.25 uM incubated for 18 by luciferase reporter gene assay. The following applies: SKNBE2, filed as modulator, dose 1.56-6.25 µM, time 18.0 hrs.

For data set [4] the target is unchanged. Description: Modulation of full length human Nurr1 expressed in SKNBE(2) cells co-transfected with RXRalpha and luciferase reporter plasmid harboring NBRE response element assessed as increase in luciferase activity at 1.56 to 6.25 uM incubated for 18 by luciferase reporter gene assay. To be noted: SKNBE2, filed as modulator, dose 1.56-6.25 µM, time 18.0 hrs.

For data set [5] the target is unchanged. Description: Modulation of full length human Nurr1 expressed in PC12 cells co-transfected with RXRalpha and luciferase reporter plasmid harboring NurRE response element assessed as decrease in luciferase activity at 1.56 to 6.25 uM incubated for 18 by luciferase reporter gene assay. The following applies: PC-12, filed as modulator, dose 1.56-6.25 µM, time 18.0 hrs.

Data set [6] shares this target. Nature of the data set: Modulation of full length human Nurr1 expressed in PC12 cells co-transfected with RXRalpha and luciferase reporter plasmid harboring NBRE response element assessed as decrease in luciferase activity at 1.56 to 6.25 uM incubated for 18 by luciferase reporter gene assay. The following applies: PC-12, filed as modulator, dose 1.56-6.25 µM, time 18.0 hrs.

For data set [7] the target is unchanged. Description: Modulation of full length human Nurr1 expressed in PC12 cells co-transfected with RXRalpha and luciferase reporter plasmid harboring NBRE response element assessed as increase in luciferase activity at 1.56 to 6.25 uM incubated for 18 by luciferase reporter gene assay. To be noted: PC-12, filed as modulator, dose 1.56-6.25 µM, time 18.0 hrs.

For data set [8] the target is unchanged. Nature of the data set: Modulation of full length human Nurr1 expressed in HEK293T cells co-transfected with RXRalpha and luciferase reporter plasmid harboring NurRE response element assessed as increase in luciferase activity at 1.56 to 6.25 uM incubated for 18 by luciferase reporter gene assay. To be noted: filed as modulator, dose 1.56-6.25 µM, time 18.0 hrs.

Data set [9] shares this target. Description: Modulation of full length human Nurr1 expressed in HEK293T cells co-transfected with RXRalpha and luciferase reporter plasmid harboring NBRE response element assessed as increase in luciferase activity at 1.56 to 6.25 uM incubated for 18 by luciferase reporter gene assay. The following applies: filed as modulator, dose 1.56-6.25 µM, time 18.0 hrs.
The target is the same in data set [10]. Nature of the data set: Modulation of full length human Nurr1 expressed in SKNBE(2) cells co-transfected with luciferase reporter plasmid harboring NBRE response element assessed as decrease in luciferase activity at 1.56 to 6.25 uM incubated for 18 by luciferase reporter gene assay. The following applies: SKNBE2, filed as modulator, dose 1.56-6.25 µM, time 18.0 hrs. Put shortly: (§3)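 Cells transfected (Lipofectamine 2000, 18 h) with full-length Nurr1 expression plasmid (2 μg) and 3xNBRE- or 3xNurRE-luciferase reporter (6 μg), no internal control normalisation; replated 10,000 cells/well, 4 h; ligand or vehicle in quadruplicate for 18 h; Britelite Plus luminescence as fold change over vehicle. Mean ± s.e.m. (n=4); one-way ANOVA versus vehicle.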

For data set [11] the target is unchanged. Description: Modulation of full length human Nurr1 expressed in SKNBE(2) cells co-transfected with luciferase reporter plasmid harboring NBRE response element assessed as increase in luciferase activity at 1.56 to 6.25 uM incubated for 18 by luciferase reporter gene assay. The following applies: SKNBE2, filed as modulator, dose 1.56-6.25 µM, time 18.0 hrs. Put shortly: as §3

The target is the same in data set [12]. Nature of the data set: Modulation of full length human Nurr1 expressed in PC12 cells co-transfected with luciferase reporter plasmid harboring NurRE response element assessed as decrease in luciferase activity at 1.56 to 6.25 uM incubated for 18 by luciferase reporter gene assay. To be noted: PC-12, filed as modulator, dose 1.56-6.25 µM, time 18.0 hrs. Put shortly:
as §3

For data set [13] the target is unchanged. Description: Modulation of full length human Nurr1 expressed in PC12 cells co-transfected with luciferase reporter plasmid harboring NurRE response element assessed as increase in luciferase activity at 1.56 to 6.25 uM incubated for 18 by luciferase reporter gene assay. The following applies: PC-12, filed as modulator, dose 1.56-6.25 µM, time 18.0 hrs. Put shortly: as §3

The target is the same in data set [14]. Nature of the data set: Modulation of full length human Nurr1 expressed in HEK293T cells co-transfected with luciferase reporter plasmid harboring NurRE response element assessed as decrease in luciferase activity at 1.56 to 6.25 uM incubated for 18 by luciferase reporter gene assay. To be noted: filed as modulator, dose 1.56-6.25 µM, time 18.0 hrs. Put shortly: as §3

For data set [15] the target is unchanged. Nature of the data set: Modulation of full length human Nurr1 expressed in HEK293T cells co-transfected with luciferase reporter plasmid harboring NBRE response element assessed as increase in luciferase activity at 1.56 to 6.25 uM incubated for 18 by luciferase reporter gene assay. The following applies: filed as modulator, dose 1.56-6.25 µM, time 18.0 hrs. Put shortly:
as §3

Data set [16] relates to PC-12. Nature of the data set: Modulation of Gal4-fused VP16 expressed in PC12 cells co-transfected with UAS repoter gene assessed as decrease in luciferase activity at 5 to 100 uM incubated for 18 hrs by luciferase reporter gene assay. The following applies: Human alphaherpesvirus 2, filed as modulator, dose 5-100 µM. Put shortly:
(§4)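 Cells in 10-cm dishes were transfected with Gal4-VP16 expression plasmid (2 μg) plus 5xUAS-luciferase reporter (2 μg) for 18 h. They were replated at 10,000 cells/well for 4 h, then given ligand or vehicle (water, ethanol or DMSO) in quadruplicate for 18 h. Luciferase was read with Britelite Plus. Fold change is versus vehicle-treated cells, with one-way ANOVA versus vehicle.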

The test system of data set [17] is HEK293T. Nature of the data set: Modulation of Gal4-fused VP16 expressed in HEK293T cells co-transfected with UAS repoter gene assessed as decrease in luciferase activity at 5 to 100 uM incubated for 18 hrs by luciferase reporter gene assay. To be noted: Human alphaherpesvirus 2, filed as modulator, dose 5-100 µM. Put shortly:
as §4

Each structure is given as a SMILES string. Calls of active or inactive are those of the source. The calls are words filed in the database; no cut-off is given here.

Sequence of Nuclear receptor subfamily 4 group A member 2 (Homo sapiens) (P43354 whole entry): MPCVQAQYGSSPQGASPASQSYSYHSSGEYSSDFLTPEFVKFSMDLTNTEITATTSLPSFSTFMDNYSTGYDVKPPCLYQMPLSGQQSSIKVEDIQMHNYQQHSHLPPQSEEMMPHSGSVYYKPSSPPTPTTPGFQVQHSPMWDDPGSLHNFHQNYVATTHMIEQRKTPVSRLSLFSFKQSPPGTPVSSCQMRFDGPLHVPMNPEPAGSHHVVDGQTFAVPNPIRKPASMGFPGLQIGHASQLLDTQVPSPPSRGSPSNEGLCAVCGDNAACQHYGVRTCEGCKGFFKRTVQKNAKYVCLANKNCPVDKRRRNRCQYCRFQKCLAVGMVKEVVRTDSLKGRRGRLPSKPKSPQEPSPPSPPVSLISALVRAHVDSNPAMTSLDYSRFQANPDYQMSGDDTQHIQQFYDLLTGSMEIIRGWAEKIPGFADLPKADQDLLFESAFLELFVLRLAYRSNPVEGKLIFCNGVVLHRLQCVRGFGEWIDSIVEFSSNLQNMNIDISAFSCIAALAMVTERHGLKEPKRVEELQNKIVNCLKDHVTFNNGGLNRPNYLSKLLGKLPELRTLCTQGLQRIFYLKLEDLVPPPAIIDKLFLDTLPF

Take `CC1=C(O)C(=O)C=C2C1=CC=C1[C@@]2(C)CC[C@@]2(C)[C@@H]3C[C@](C)(C(=O)O)CC[C@]3(C)CC[C@]12C` [CELASTROL]: the Activity entry in the data set on SK-N-BE(2), in the data set with PC-12 [1] and in the data set on HEK-293T was “Toxic” each time. The outcome (in the data set on SKNBE2; in the data set with HEK293T [2]; in data set [3]; in [4]; in data set [5]; in [6]) was Active. In addition, the outcome in data set [7], in data set [8], in [9], in [10], in data set [11] and in data set [12] was Active. Also, the result in data set [13], in [14] and in data set [15] was Active.
Regarding `CCCCCCCC(=O)c1c(O)cc(O)cc1CC(=O)OCC` [CYTOSPORONE B], the outcome in the data set with PC-12 [16] and in the data set on HEK293T [17] was Active.
